Compound activity from PubChem BioAssay.
PGC1a acetyl inh – inhibitors of PGC1a acetylation signal, primary screen, cell-based, U2OS, AlphaScreen, inhibitor mode; AlphaScreen anti-acetyl-lysine; with virally co-expressed GCN5 acetyltransferase; inhibition, % at 15.6 µM; AID 651687, 2012; 0.17% of 350,000 active;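 active means every replicate shows inhibition of at least 40%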
SIRT5 block – SIRT5 desuccinylase inhibitors, primary screen, biochemical, fluorescence imaging, single point, set 5; NAD-dependent protein deacylase sirtuin-5, mitochondrial (Homo sapiens), Q9NXA8; Purified SirT5, succinyl-peptide AMC, trypsin-coupled fluorescence; inhibition, % at 15 µM; 1.1% of 330,000 active; in the data active means inhibition above about 15%
Target sequence (Q9NXA8 whole entry, looked up): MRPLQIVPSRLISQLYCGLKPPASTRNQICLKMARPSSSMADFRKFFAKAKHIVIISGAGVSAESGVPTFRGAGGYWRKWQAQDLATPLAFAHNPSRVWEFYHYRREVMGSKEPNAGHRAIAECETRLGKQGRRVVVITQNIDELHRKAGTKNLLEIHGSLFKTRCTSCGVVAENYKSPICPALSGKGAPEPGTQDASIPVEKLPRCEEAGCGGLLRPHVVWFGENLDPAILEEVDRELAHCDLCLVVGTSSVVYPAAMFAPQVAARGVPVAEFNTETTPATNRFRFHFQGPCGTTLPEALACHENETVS
S100A4 inh HTS – inhibitors of S100A4-myosin IIA peptide binding, primary screen, biochemical, fluorescence polarization, TAMRA-MyoIIA peptide | Protein S100-A4 (Homo sapiens), P26447 | inhibition, % at 10.7 µM | 0.14% of 360,000 active;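 active means mean inhibition of at least 70% across replicates, with every replicate also reaching that level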
Target sequence (P26447 whole entry, looked up): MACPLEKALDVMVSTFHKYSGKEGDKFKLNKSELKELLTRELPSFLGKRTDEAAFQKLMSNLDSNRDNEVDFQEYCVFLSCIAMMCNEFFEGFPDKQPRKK
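Test system: S100A4 monomer protein. Medium: HEPES buffer with Ca2+, pH 7.2. Reagent: fluorescent myosin IIA peptide, 5 nM. Compound dosing: single-point compound testing. Timing: 5 min between mix addition and reading. Benchmarks: DMSO neutral and TFP positive wells.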
Statin myotox sup – suppressors of statin myotoxicity in C2C12 myotubes, primary screen, cell-based, single point, plate reader | C2C12 myotubes + simvastatin, ATP luminescence, 48 h; scaled: DMSO 0, geranylgeraniol control 100 | rescue of ATP level, % at 7.49 µM | 0.78% of 330,000 active;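 active means mean ATP rescue above about 67%, or every replicate alone reaching that limit, limit read from the data, passing the limit was not always enough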;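 further: myotubes were challenged with 10 µM simvastatin during compound exposure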
DENV2 CPE rescue – inhibitors of DENV2 cytopathic effect, primary screen, cell-based, plate reader, single concentration | 1.7% of 350,000 active | AID 651640, 2012 | DENV2-infected cells, cytopathic effect rescue | CPE inhibition, % at 9.99 µM; in the data active means CPE inhibition above about 20%, passing the limit was not always enough; tested in BHK-21 cells
Numbers stand for hits; 0 = inactive; ? = inconclusive; - = no result given; ! = not confirmed by another sample. Sampled rows, rich in hits. Any-hit rate of the full collection: about 2.9%.

SMILES | PGC1a acetyl inh | SIRT5 block | S100A4 inh HTS | Statin myotox sup | DENV2 CPE rescue
C[C@@H]1CN([C@@H](C)CO)C(=O)Cc2cc(NC(=O)NC3CCCCC3)ccc2O[C@H]1CN(C)CC1CC1 | 0 | 0 | 0 | 0 | 41
O=C(C[C@@H]1CC[C@@H]2[C@H](COC[C@@H](O)CN2Cc2ccc3c(c2)OCO3)O1)N1CCOCC1 | 0 | 27 | 0 | 0 | 0
O=C(C[C@H]1CC[C@H]2[C@@H](COC[C@H](O)CN2S(=O)(=O)c2ccccc2)O1)Nc1ccccc1 | 0 | 0 | 0 | 0 | 0
CC(C)NC(=O)N(C)C[C@@H]1OCCCC[C@@H](C)Oc2ccc(NC(=O)CCCN(C)C)cc2C(=O)N([C@H](C)CO)C[C@@H]1C | 0 | 0 | 0 | - | 0
O=C(NCCS(=O)(=O)NCCc1ccccc1)c1ccccc1 | 0 | 0 | 0 | 0 | 0
CN(C)C(=O)[C@@H]1[C@@H](CO)[C@@H]2Cn3c(ccc(-c4cccc(F)c4)c3=O)[C@@H]2N1C(=O)c1ccccn1 | - | - | - | 0 | -
C[C@H]1CN([C@@H](C)CO)C(=O)Cc2cc(NC(=O)Cc3ccccc3)ccc2O[C@H]1CN(C)Cc1ccc(Oc2ccccc2)cc1 | 0 | 17.0 | 0 | 0 | 0
CCCNC(=O)N1C[C@@H](C)[C@@H](OC)CN(C)C(=O)c2ccc(NC(C)=O)cc2OC[C@H]1C | 0 | 0 | 0 | 0 | 0
C[C@H]1CN([C@@H](C)CO)C(=O)c2cccc(NS(=O)(=O)c3cn(C)cn3)c2O[C@@H]1CN(C)Cc1ccc(Oc2ccccc2)cc1 | 0 | 0 | 0 | 0 | 0
O=C(/C(=C/O)N=Nc1ccccc1)c1ccc(Cl)cc1 | 0 | 0 | 0 | - | 0
Cc1noc(C)c1NC(=O)N(C)C[C@H]1Oc2ccc(NS(=O)(=O)c3c(C)noc3C)cc2C(=O)N([C@H](C)CO)C[C@@H]1C | 0 | 0 | 0 | 0 | 30!
C[C@@H]1CCCCO[C@@H](CN(C)Cc2ccc(Cl)c(Cl)c2)[C@H](C)CN([C@@H](C)CO)C(=O)c2cc(NS(=O)(=O)c3ccc(Cl)cc3)ccc2O1 | 0 | 0 | 0 | - | 0
CCc1cc(=O)oc2cc(C)cc(OC(C)C(=O)NC(Cc3c[nH]c4ccc(O)cc34)C(=O)O)c12 (centres undefined) | 0 | 0 | 0 | 0 | 68
CCCC(=O)N1CC2(CN(C(=O)Nc3cccc(F)c3)C2)c2c(n(C)c3cc(OC)ccc23)[C@H]1CO | - | 0 | 0 | - | 0
C[C@@H]1CN([C@H](C)CO)C(=O)c2cc(N(C)C)ccc2O[C@H]1CN(C)S(=O)(=O)c1ccc(Cl)cc1 | 0 | 0 | 0 | 0 | 0
COc1ccc(S(=O)(=O)Nc2ccc3c(c2)C(=O)N([C@@H](C)CO)C[C@@H](C)[C@H](CN(C)S(=O)(=O)c2ccc(C)cc2)OCCCC[C@@H](C)O3)cc1 | 0 | 18 | 0 | - | ?
N#C[C@@H]1[C@H](c2ccc(-c3ccc(F)cc3)cc2)[C@H](CO)N1c1nc(-c2ccccc2)cs1 | 0 | 0 | 0 | 0 | 0
COc1ccc(CNC(=O)c2cccnc2Sc2ccc(C)c(C)c2)cc1 | 0 | - | - | 0 | -
COc1ccc(NC(=O)Nc2ccc3c(c2)C(=O)N([C@H](C)CO)C[C@H](C)[C@H](CN(C)C(=O)C2CCCCC2)OCCCC[C@H](C)O3)cc1 | 0 | 0 | 0 | 71 | 0
COc1cccc(C(=O)Nc2ccc(N(C)C)cc2)c1OC | 0 | - | - | 90.4 | -
C[C@H]1CN([C@@H](C)CO)C(=O)c2cc(C#CC(C)(C)O)cnc2O[C@H]1CN(C)C(=O)CN(C)C | 0 | 0 | 0 | 0 | 0
C[C@@H]1CCCCO[C@@H](CN(C)S(=O)(=O)c2cccs2)[C@@H](C)CN([C@@H](C)CO)C(=O)c2cc(NS(=O)(=O)c3cccs3)ccc2O1 | 0 | 0 | 0 | - | 0
O=C1CSC(c2ccncc2)N1Cc1ccco1 (centres undefined) | 0 | - | - | 0 | -
O=C(Nc1ccccc1)C1CCCN1C(=O)Nc1ccccc1[N+](=O)[O-] (centres undefined) | - | 0 | 0 | - | -
CCC(=O)Nc1ccc2c(c1)C(=O)N(C)[C@@H]1CC[C@H](CC(=O)N[C@H](C)c3ccccc3)O[C@@H]1CO2 | 0 | 15 | 0 | 0 | ?
SMILES | PGC1a acetyl inh | SIRT5 block | S100A4 inh HTS | Statin myotox sup | DENV2 CPE rescue
CC(=O)N(C)C[C@@H]1Oc2cc(-c3ccccc3)ccc2S(=O)(=O)N([C@@H](C)CO)C[C@@H]1C | 0 | 0 | 0 | 0 | 0
S=c1sc2c(Cl)ncnc2n1-c1ccccc1 | 64 | 0 | 0 | 0 | 0
COc1ccc(C(N)CCc2ccc(C)o2)cc1 (centres undefined) | 0 | - | - | 136.9 | -
Cc1ccc(Sc2ncccc2C(=O)NCc2cc([N+](=O)[O-])ccc2O)cc1C | 0 | 0 | 0 | 0 | 58.4
C[C@H](CO)N1C[C@H](C)[C@H](CN(C)S(=O)(=O)c2cccc(F)c2)Oc2cc(C#CCN(C)C)ccc2S1(=O)=O | 0 | 0 | 0 | 0 | 0
C[C@@H]1CN([C@@H](C)CO)C(=O)c2cc(Br)cnc2O[C@@H]1CN(C)C(=O)c1ccccn1 | 0 | 0 | 0 | 0 | 0
COc1cccc(C2=CC(=O)C[C@H](c3ccc(F)cc3)C2)c1 | 0 | - | 0 | 0 | -
C[C@@H]1CCCCO[C@H](CN(C)C(=O)Nc2ccc(C(F)(F)F)cc2)[C@H](C)CN([C@@H](C)CO)C(=O)c2cc(NS(=O)(=O)c3cccs3)ccc2O1 | 0 | 0 | 0 | 0 | 37
COc1ccc(NC(=O)Cn2cc(C#N)c3ccccc32)cc1 | 0 | 0 | 0 | - | 0
CCCCN1C(=S)SC(C)(C)C1/[N+]([O-])=C/c1cccnc1 (centres undefined) | 0 | - | - | 97.8 | -
Cc1cc2c(cc1C)-n1nnnc1C(N1CCCC1)C(=O)N2 (centres undefined) | - | 0 | 0 | - | 0
CC=Cc1ccc2n(c1=O)C[C@@H]1[C@@H](CO)[C@H](C(=O)NCc3ccccc3F)N(CC)[C@H]21 (mixture of isomers) | - | 16 | 0 | 0 | 0
O=C(O)c1ccc(O)cc1O | 0 | - | 0 | 0 | 67
CCOc1cc(OCC)cc(C(=O)N2CCC[C@@H]2C(=O)N2CCC[C@@H]2C(=O)NCc2ccccc2Cl)c1 | - | 0 | 0 | - | 81
O=C(COC(=O)CC1CC2CCC1C2)Nc1ccc(F)cc1 (centres undefined) | - | 112 | 0 | - | 0
C[C@H]1CCCCO[C@H](CN(C)Cc2ccccc2)[C@@H](C)CN([C@@H](C)CO)C(=O)c2cc(NS(=O)(=O)c3ccc(F)cc3)ccc2O1 | 0 | 0 | 0 | - | 29
O=C(C[C@@H]1CC[C@H]2[C@@H](COC[C@H](O)CN2C(=O)Nc2ccc(F)cc2)O1)NC1Cc2ccccc2C1 | 0 | 0 | ? | 0 | 25
C=C[C@@H](COC(C)=O)N(C(=O)OC(C)(C)C)S(=O)(=O)c1ccc(Br)cc1 | 0 | 0 | 0 | - | 0
COc1ccc(CN(C)C[C@@H]2Oc3ccc(NC(=O)Nc4ccc(C(F)(F)F)cc4)cc3C(=O)N([C@@H](C)CO)C[C@H]2C)cc1 | 0 | 0 | 0 | 0 | 44
Cc1ccc(C(=O)c2c3ccccc3[n+]([O-])n2CCC(=O)O)cc1 | 0 | 0 | 0 | 79.6 | ?
